The values below come from ChEMBL document CHEMBL4402563, “Preclinical Optimization of gp120 Entry Antagonists as anti-HIV-1 Agents with Improved Cytotoxicity and ADME Properties through Rational Design, Synthesis, and Antiviral Evaluation” (J Med Chem, 2020).

Series [1] can be described thus: Cytotoxicity against dog Cf2Th-CCR5 cells infected with CD4-dependent pseudovirus HIV1 ADA incubated for 48 hrs by MTS assay. Background: Tetrazolium assays rely on reduction of a dye to a coloured formazan, in cell work by metabolically active cells.
Series [2] has as its system Human immunodeficiency virus 1. Description: Antiviral activity against HIV1-ADA infected in human MOLT4 cells assessed as inhibition in cell to cell HIV1 transmission to human TZM-bl acceptor cells incubated for 24 hrs by luciferase based assay. The note with it: Human immunodeficiency virus 1, 24 h. The series is classed as functional, organism-based.
Series [3] concerns Human immunodeficiency virus 1. In words: Antiviral activity against HIV1 HXB2 infected in human TZM-bl cells preincubated for 30 min followed by viral infection and measured after 3 days by luciferase based assay. The series is classed as functional, organism-based. As to conditions: Human immunodeficiency virus 1, M:B_HXB2R. The method in brief: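 Single-cycle pseudovirus carrying HXB2 Env (CXCR4-tropic), made in HEK293T by co-transfecting an Env-deleted backbone (pSG3Δenv or pNL4-3.Luc.R-E-) with an Env plasmid. TZM-bl cells were seeded at 1 × 10^4/well and grown overnight. Virus was pretreated with graded compound concentrations, then added. Cells were washed and lysed, and IC50 was taken from percent inhibition.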

For series [4], the system named is Human immunodeficiency virus 1. Description: Antiviral activity against HIV1-3B infected in human H9 cells assessed as inhibition in cell to cell HIV1 transmission to human TZM-bl acceptor cells incubated for 24 hrs by luciferase based assay. The series is classed as functional, organism-based. As to conditions: Human immunodeficiency virus 1, 3B.
The next series deals with TZM. In words: Cytotoxicity against human TZM-bl cells incubated for 3 days by MTS assay. Type of series: cell-based. As to conditions: 72 h.
The test system of series [5] is Human immunodeficiency virus 1. In words: microbe, parasite or virus in culture. As to conditions: Human immunodeficiency virus 1, subtypeA.
Series [6] relates to Human immunodeficiency virus 1. In words: microbe, parasite or virus in culture. The note with it: Human immunodeficiency virus 1, subtypeA. This is another data set of the same source.

SMILES strings stand for the structures.

Take `CC1(C)CC(NC(=O)C(=O)Nc2ccc(Cl)cc2)CC(C)(C)N1`: the Activity entry in series [1] is listed as “Non-Toxic”.

Consider `COc1cnc(-n2cnc(C)n2)c2[nH]cc(C(=O)C(=O)N3CCN(C(=O)c4ccccc4)CC3)c12`, for which the IC50 is 0.2 µM in series [2], < 0.001 µM in series [3] and 0.02 µM in series [4].

Regarding `NC[C@@H](NC(=O)c1ccc(-c2ccc(C(F)(F)F)cn2)[nH]1)c1ncc(CO)s1`, in series [3], the IC50 is 0.96 µM. Moreover, the CC50 in the series with TZM is > 122 µM.

In series [3], `CC(C)(N)[C@H](NC(=O)c1ccc(-c2ccc(C(F)(F)F)cn2)[nH]1)c1nc(CO)cs1` returned an IC50 of 0.58 µM. In the series with TZM, this compound displayed a CC50 of 59 µM.

Compound `NC[C@H](NC(=O)c1ccc(-c2ccc(Cl)cn2)[nH]1)c1ncc(CO)s1` returned an IC50 in series [3] of 2.7 µM. The CC50 in the series with TZM was 142 µM.

`NC[C@@H](NC(=O)c1ccc(-c2ccc(C(F)(F)F)nc2)[nH]1)c1nc(CO)cs1` came in with an IC50 in series [3] of 12.7 µM.

Take `Cc1cc(-c2ccc(C(F)(F)F)cn2)[nH]c1C(=O)N[C@H](c1ncc(CO)s1)C(C)(C)N`: in series [3], the IC50 was 0.43 µM. The compound further displayed a CC50 in the series with TZM of 37.5 µM.

Take `NC[C@@H](NC(=O)c1ccc(-c2ccc(F)cn2)[nH]1)c1nc(CO)cs1`: the IC50 in series [3] is > 11 µM.

Consider `COc1cc(-c2ccc(C(=O)N[C@@H](CN)c3nc(CO)cs3)[nH]2)ccn1`, for which, in series [3], the IC50 is > 11 µM. In addition, the CC50 in the series with TZM was > 133 µM.

In the case of `Cc1cc(-c2ccc(Cl)cn2)[nH]c1C(=O)N[C@@H](CN)c1ncc(CO)s1`, half-maximal inhibition in series [3] (IC50) required 2.4 µM. The CC50 in the series with TZM turned out to be 95 µM.

For `NC[C@@H](NC(=O)c1ccc(-c2ccc(C(F)(F)F)cn2)[nH]1)c1nc(CO)cs1`, in series [3], half-maximal inhibition (IC50) was put at 0.59 µM. The compound further had a CC50 in the series on TZM of 94.3 µM.

`Cc1ccc(-c2ccc(C(=O)N[C@H](CN)c3nc(CO)cs3)[nH]2)nc1` displayed an IC50 in series [3] of 9.6 µM.

In turn, `NC[C@H](NC(=O)c1ccc(-c2ccc(C(F)(F)F)cn2)[nH]1)c1nc(C(O)CO)cs1` (stereo partly specified) registered an IC50 in series [3] of 3.8 µM. Also, the CC50 in the series on TZM was > 113 µM.

`NC[C@@H](NC(=O)c1ccc(-c2ccc(C(F)(F)F)cn2)[nH]1)c1nc(CCCO)cs1` registered an IC50 in series [3] of 2.3 µM. In the series on TZM, the CC50 is > 114 µM.

As to `Cc1cc(-c2ccc(C(F)(F)F)cn2)[nH]c1C(=O)N[C@H](CN)c1nc(CO)cs1`, in series [1], the Activity result is on record as “Non-Toxic”.

As for `NC[C@H](NC(=O)c1ccc(-c2ccc(Cl)nc2)[nH]1)c1nc(CO)cs1`, in series [3], the IC50 is > 11 µM. Further, the CC50 in the series with TZM was > 132 µM.

In the case of `Cc1cc(-c2ccc(C(F)(F)F)cn2)[nH]c1C(=O)N[C@@H](c1ncc(CO)s1)C(C)(C)N`, the IC50 in series [3] stood at 0.6 µM. This compound gave a CC50 with TZM of 35.3 µM.

Take `Cc1cc(-c2ccc(C(F)(F)F)cn2)[nH]c1C(=O)N[C@@H](CN)c1nc(CO)cs1`: half-maximal cytotoxicity in the series with TZM (CC50) was put at 85 µM.

As for `NC[C@@H](NC(=O)c1ccc(-c2ccc(Cl)cn2)[nH]1)c1nc(CO)cs1`, in series [3], half-maximal inhibition (IC50) was put at 5 µM. Besides, the cytotoxic concentration (CC50) in the series with TZM is > 132 µM.

For the compound `Cc1cc(-c2ccc(C(F)(F)F)cn2)[nH]c1C(=O)N[C@H](CN)c1ncc(CO)s1`, it took 92.8 µM to reach half-maximal cytotoxicity in the series with TZM (CC50). This counts as double-digit micromolar.

As to `NC[C@H](NC(=O)c1ccc(-c2ncc(Cl)cn2)[nH]1)c1nc(CO)cs1`, the IC50 in series [3] is > 15.8 µM. Also, the CC50 in the series on TZM was > 66 µM.

Compound `NC[C@H](NC(=O)c1ccc(-c2ccc(C(F)(F)F)cn2)[nH]1)c1ncc(C(O)CO)s1` (stereo partly specified) showed an IC50 in series [3] of 5.9 µM. Further, in the series on TZM, the CC50 was > 113 µM.

As to `CC(C)(N)[C@H](NC(=O)c1ccc(-c2ccc(C(F)(F)F)cn2)[nH]1)c1ncc(CO)s1`, half-maximal inhibition in series [3] (IC50) was put at 0.5 µM. Also, the 50% cytotoxic concentration (CC50) in the series on TZM worked out at 42.4 µM.

For `NC[C@@H](NC(=O)c1ccc(-c2ccc(C(F)(F)F)nn2)[nH]1)c1nc(CO)cs1`, in series [3], the IC50 is > 12 µM. For the same compound, the CC50 with TZM was > 73 µM.

Turning to `Cc1cc(-c2ccc(Cl)cn2)[nH]c1C(=O)N[C@H](CN)c1ncc(CO)s1`, in series [3], the IC50 came out at 1.2 µM. The compound also returned a CC50 in the series on TZM of 98.3 µM.

In turn, `CC(C)(N)[C@@H](NC(=O)c1ccc(-c2ccc(C(F)(F)F)cn2)[nH]1)c1nc(CO)cs1` displayed an IC50 in series [3] of 1.7 µM. The compound also yielded a CC50 in the series with TZM of 61 µM.

For the compound `NC[C@H](NC(=O)c1ccc(-c2ccc(C(F)(F)F)cn2)[nH]1)c1nccs1`, the IC50 in series [3] worked out at 1.2 µM. This compound also displayed a CC50 in the series with TZM of 93.6 µM.

The compound `NC[C@@H](NC(=O)c1ccc(-c2ccc(C(F)(F)F)cn2)[nH]1)c1nc(CCO)cs1` had an IC50 in series [3] of 1.7 µM. In the series on TZM, this compound registered a CC50 of 100 µM.

For the compound `NC[C@@H](NC(=O)c1ccc(-c2ccc(C(F)(F)F)cn2)[nH]1)c1nccs1`, in series [3], the midpoint of inhibition, the IC50, lay at 2 µM. Besides, the CC50 with TZM was determined as 89.3 µM.

As for `NC[C@@H](NC(=O)c1ccc(-c2ncc(Cl)cn2)[nH]1)c1nc(CO)cs1`, the half-maximal inhibitory concentration (IC50) in series [3] was > 15.8 µM.

Turning to `NC[C@H](NC(=O)c1ccc(-c2ccc(F)cn2)[nH]1)c1nc(CO)cs1`, the IC50 in series [3] was > 11 µM. Further, the CC50 with TZM was > 138 µM.

For `NC[C@@H](NC(=O)c1ccc(-c2ccc(C(F)(F)F)cc2)[nH]1)c1ncc(CO)s1`, the IC50 in series [5] was 0.8 µM; in series [6], 0.7 µM. In the series with TZM, this compound gave a CC50 of 42.4 µM.

For the compound `COc1cc(-c2ccc(C(=O)N[C@H](CN)c3nc(CO)cs3)[nH]2)ccn1`, the IC50 in series [3] was > 11 µM.

In series [3], `NC[C@H](NC(=O)c1ccc(-c2ccc(Cl)cn2)[nH]1)c1nc(CO)cs1` registered an IC50 of 1.7 µM.

`NC[C@H](NC(=O)c1ccc(-c2ccc(C(F)(F)F)cn2)[nH]1)c1nc(CO)c(CO)s1`: the IC50 in series [3] is > 13 µM.

As to `CC(C)(N)[C@@H](NC(=O)c1ccc(-c2ccc(C(F)(F)F)cn2)[nH]1)c1ncc(CO)s1`, the midpoint of inhibition in series [3], the IC50, lay at 0.52 µM. This compound gave a CC50 in the series with TZM of 74 µM.

With `NC[C@@H](NC(=O)c1ccc(-c2ccc(Cl)cn2)[nH]1)c1ncc(CO)s1`, in series [3], the midpoint of inhibition, the IC50, lay at 0.85 µM. It took 144 µM to reach half-maximal cytotoxicity in the series on TZM (CC50).

In the case of `Cc1ccc(-c2ccc(C(=O)N[C@@H](CN)c3nc(CO)cs3)[nH]2)nc1`, the IC50 in series [3] was > 11 µM. In the series on TZM, the CC50 was > 140 µM.

On to `NC[C@@H](NC(=O)c1ccc(-c2ccc(C(F)(F)F)cn2)[nH]1)c1ncc(C(O)CO)s1` (stereo partly specified), for which the IC50 in series [3] came to 2.1 µM.

Consider `NC[C@H](NC(=O)c1ccc(-c2ccc(C(F)(F)F)cn2)[nH]1)c1nc(CO)cs1`, for which half-maximal inhibition in series [3] (IC50) was put at 0.3 µM. Further, in the series on TZM, the midpoint of cytotoxicity, the CC50, lay at 77.9 µM.

`NC[C@@H](NC(=O)c1ccc(-c2ccc(C(F)(F)F)cn2)[nH]1)c1nc(CO)c(CO)s1` showed an IC50 in series [3] of 1.8 µM. In the series on TZM, the CC50 is > 113 µM.

In series [3], `NC[C@H](NC(=O)c1ccc(-c2ccc(C(F)(F)F)cn2)[nH]1)c1ncc(CO)s1` showed an IC50 of 1.2 µM.

In series [3], `NC[C@H](NC(=O)c1ccc(-c2ccc(C(F)(F)F)cn2)[nH]1)c1nc(CCCO)cs1` returned an IC50 of 0.89 µM. The same compound yielded a CC50 with TZM of 81.2 µM.

With `NC[C@H](NC(=O)c1ccc(-c2ccc(C(F)(F)F)nc2)[nH]1)c1nc(CO)cs1`, the midpoint of inhibition in series [3], the IC50, lay at 11.9 µM. In the series with TZM, the CC50 is > 122 µM.

Take `NC[C@H](NC(=O)c1ccc(-c2ccc(C(F)(F)F)nn2)[nH]1)c1nc(CO)cs1`: the IC50 in series [3] was > 12 µM.

As for `NC[C@H](NC(=O)c1ccc(-c2ccc(C(F)(F)F)cn2)[nH]1)c1nc(CCO)cs1`, the IC50 in series [3] came out at 0.76 µM. This compound returned a CC50 in the series with TZM of 91 µM.

`NC[C@@H](NC(=O)c1ccc(-c2ccc(C(F)(F)F)cn2)[nH]1)c1nc(C(O)CO)cs1` (stereo partly specified) gave an IC50 in series [3] of 5.2 µM.

For `NC[C@@H](NC(=O)c1ccc(-c2ccc(Cl)nc2)[nH]1)c1nc(CO)cs1`, the IC50 in series [3] is > 11 µM.

`CC(CN)(NC(=O)c1ccc(-c2ccc(C(F)(F)F)cn2)[nH]1)c1nc(CO)cs1` (racemic): in series [3], the IC50 is 5.1 µM. In addition, the CC50 in the series with TZM is > 70.5 µM.

`Cc1cc(-c2ccc(C(F)(F)F)cn2)[nH]c1C(=O)NC(C)(CN)c1nc(CO)cs1` (racemic) came in with an IC50 in series [3] of 2.6 µM. In addition, the CC50 in the series on TZM is > 68.3 µM.

In general, IC50 refers to the concentration needed to halve the response being measured. As usually defined, the CC50 is the concentration at which the toxic effect on the cells reaches its halfway point. A lower CC50 goes with harm at low concentration.
